Data set [1] deals with L1210. The data set is described as follows: Inhibition of RNA synthesis in mouse L1210 cells. In kind it is functional. Conditions: read-out: ED50 (the source's name). In short, it runs like this:
(§1)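 L1210 leukemia cells. Drugs were first dissolved in Me2SO to a final 1% Me2SO in the assay medium. Inhibition of DNA and RNA synthesis was measured separately and reported as ED50 (50% inhibitory dose, μM). Selectivity is the ratio of the DNA ED50 to the RNA ED50.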

For data set [2], the system named is L1210. Kind of data set: Inhibition of DNA synthesis in mouse L1210 cells. In kind it is functional. Conditions: read-out: ED50 (the source's name). In short, it runs like this:
as §1

The species named for a further data set is Rattus norvegicus. The data set is described as follows: Cardiotoxicity in rat assessed as minimum cumulative cardiotoxic dose by Zbinden test. The format is toxicity, organism-based. Conditions: in vivo. In short, it runs like this: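 Zbinden cardiotoxicity assay in rats. Drug was given cumulatively, with ECG monitoring. Value is the minimum total dose (mg/kg) that causes significant ECG alterations.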

Data set [3] is described as follows: Aqueous solubility of the compound. In kind it is physicochemical. Conditions: water.
Data set [4] has as its system L1210. The data set is described as follows: Selectivity ratio of ED50 for inhibition of DNA synthesis in mouse L1210 cells to ED50 for inhibition of RNA synthesis in mouse L1210 cells. In kind it is functional. In short, it runs like this:
as §1

Data set [5] deals with Salmonella typhimurium. The data set is described as follows: Mutagenicity in Salmonella typhimurium TA98 assessed as number of revertants by Ames test in presence of microsomal activation. In kind it is toxicity, organism-based. The note with it: salmonella enterica subsp. enterica serovar typhimurium. In short, it runs like this:
(§2)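 Ames plate test using Salmonella typhimurium tester strain TA98. Compounds were tested over dose ranges of 0-20 to 0-100 µg/plate, depending on the compound, and the toxicity level per plate was noted. Mutagenicity is expressed as revertants produced per nmol of compound.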
In general terms: The Ames test detects mutagens through reverse mutation in bacteria.

Data set [6] is described as follows: Aqueous solubility of the compound using 10% propylene glycol vehicle. The format is physicochemical. Conditions: 10% propylene glycol in water.
For data set [7], the system named is P388. Kind of data set: Antitumor activity against mouse P388 cells allografted in CDF/BDF mouse assessed as survival time at 37.5 mg/kg, ip administered as qd on day 5, 9, 13. In kind it is functional. The note with it: route intraperitoneal.
Data set [8] has as its system Salmonella typhimurium. The data set is described as follows: Mutagenicity in Salmonella typhimurium TA98 assessed as number of revertants by Ames test in absence of microsomal activation. In kind it is toxicity, organism-based. Conditions: salmonella enterica subsp. enterica serovar typhimurium. In short, it runs like this: as §2
Data set [9] has as its system P388. Kind of data set: Antitumor activity against mouse P388 cells allografted in CDF/BDF mouse assessed as survival time at 25 mg/kg, ip administered as qd for 1 to 9 days relative to control. In kind it is functional. Conditions: route intraperitoneal.
Another data set relates to Calf thymus DNA. Kind of data set: Binding affinity to calf thymus DNA assessed as change in melting temperature. The format is nucleic-acid assay. The note with it: Bos taurus. The gist of the method: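 Drug first dissolved in Me2SO to a final 5% Me2SO in the assay medium. DNA binding is read as the shift in DNA melting temperature (ΔTm). ΔTm below 1 is taken as insignificant binding.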

Take `COc1cccc2c1C(=O)c1c(O)c3c(c(O)c1C2=O)C[C@@](O)(C(C)=O)C[C@@H]3O[C@H]1C[C@H](N(Cc2ccccc2)Cc2ccccc2)[C@H](O)[C@H](C)O1.Cl`: the EC50 was 10 µM with L1210 [1] and over 100 µM in the data set on L1210 [2]. Further, in the data set filed under Rattus norvegicus, the MTC is 125 mg/kg. Also, the figures for the solubility in [3] and in [6] were 0.2 mg/mL and over 36 mg/mL, respectively. The “Ratio ED50” value in the data set on L1210 [4] was over 10. For the same compound, the Activity with Salmonella typhimurium [5] was 0.5 nmol⁻¹; with Salmonella typhimurium [8], “Non-toxic”. The T/C (as a rule, the result in the treated group divided by that in the control group, in per cent) is 209% in the data set with P388 [7] and 259% with P388 [9]. Also, the ΔTm (commonly the shift of the melting midpoint relative to a reference) with Calf thymus DNA is 1.35 °C.

Values taken from ChEMBL document CHEMBL3244252, “Adriamycin analogues. 3. Synthesis of N-alkylated anthracyclines with enhanced efficacy and reduced cardiotoxicity” (J Med Chem, 1979).
